Results taken from paper PMC6980694 (European journal of medicinal chemistry, 2019).

Assays:
[1] = system: Zika virus (PRVABC59 strain); type: cell-based; settings: for anti-Zika activity (in words): PRVABC59 strain, MOI 1, SNB-19 cells 24 h, titer in Vero cells 48 h
Procedure, shortened: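 SNB-19 cells, pretreated 1 h with graded compound concentrations (0.1% DMSO final), then infected with C6/36-derived ZIKV at MOI 1. Supernatants were harvested 24 h post-infection and focus-titered on confluent Vero cells: 2 h inoculation, methylcellulose overlay for 48 h, 4G2 antibody with HRP/DAB staining, foci counted.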

[2] = Cytotoxicity to Vero cells; type: cell-based; settings: monkey, Vero kidney cells

SMILES: C=C1CC[C@@H]2[C@](C)(CO)[C@H](O)CC[C@@]2(C)[C@@H]1C/C=C1/C(=O)OC[C@@H]1Oc1cccc2cccnc12 [Compound 3]
- safety/selectivity index (SI) ([1]; cell line not specified, CC50 in SNB-19 and Vero vs EC50): > 16

SMILES: C=C1CC[C@@H]2[C@](C)(CO)[C@H](O)CC[C@@]2(C)[C@@H]1C/C=C1/C(=O)OC[C@@H]1Oc1ccnc2ccccc12 [Compound 6]
- anti-Zika activity (in words) [1]: inactive

SMILES: C=C1CC[C@@H]2[C@](C)(CO)[C@H](O)CC[C@@]2(C)[C@@H]1C/C=C1/C(=O)OC[C@H]1Oc1ccnc2ccccc12 [Compound 7]
- CC50 at 48 h [2]: 22.3 µM

SMILES: C=C1CC[C@@H]2[C@]3(C)COC(C)(C)O[C@@H]3CC[C@@]2(C)[C@@H]1C/C=C1/C(=O)OC[C@@H]1Oc1c(Cl)cc(Cl)c2cccnc12 [Compound 15a, (14β)-(Quinolyl-5’,7’-dichloro-8’-oxy)-3,19-acetonylidene andrographolide]
- anti-Zika activity (in words) [1]: do not show anti-Zika activity

SMILES: C=C1CC[C@@H]2[C@]3(C)COC(C)(C)O[C@@H]3CC[C@@]2(C)[C@@H]1C/C=C1/C(=O)OC[C@H]1Oc1c(Cl)cc(Cl)c2cccnc12 [Compound 15b, (14α)-(Quinolyl-5’,7’-dichloro-8’-oxy)-3,19-acetonylidene andrographolide]
- anti-Zika activity (in words) [1]: do not show anti-Zika activity

SMILES: C=C1CC[C@@H]2[C@](C)(CO)[C@H](O)CC[C@@]2(C)[C@@H]1C/C=C1/C(=O)OC[C@H]1Oc1c(Cl)cc(Cl)c2cccnc12 [Compound 16b, (14α)-(Quinolyl-5’,7’-dichloro-8’-oxy)andrographolide]
- CC50 at 48 h [2]: 58.6 µM
